≈ marks a conversion by molar mass, not a printed value. One block for each compound: values may come before it.
Experiments:
Type in all cases: functional
Escherichia coli [1] = test: Inhibitory concentration required to displace dansyl-PMBN (0.55 uM) from maximal specific binding to Escherichia coli LPS
How it was run: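 Fluorescence displacement assay. E. coli LPS (3 µg/mL, ~2 × 10^-7 M) in 5 mM HEPES pH 7.2 was pre-equilibrated with dansyl-PMBN (0.55 µM). Peptide was added stepwise at 5-min intervals from 1 × 10^-5 to 1 × 10^-3 M stocks. Fluorescence read at excitation 340 nm and emission 485 nm after each addition. Percent inhibition was plotted against concentration to give maximal and 50% displacement. 2-3 repeats.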

Escherichia coli [2] = test: Relative sensitizing activity against Escherichia coli was determined as a percent of pPMBN (50 ug/mL) as a control
How it was run: (§1)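 Clinical isolates at 1 × 10^5 CFU per well, in ISB with a 2-fold serial dilution (1000-0.5 µg/mL) of novobiocin. Peptide added at 50 µg/mL final. Incubated 20 h at 37 °C and read by visible growth. Sensitizing activity is the fold drop in novobiocin MIC with versus without peptide, expressed as percent of that given by 50 µg/mL pPMBN.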

Escherichia coli [3] = test: Minimal inhibitory concentration of compound required against Escherichia coli was evaluated; Inactive
How it was run: (§2)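 Clinical isolates grown on nutrient agar and kept at 4 °C. Overnight culture in isotonic sensitest broth (ISB) adjusted to 1 × 10^5 CFU/mL and inoculated into wells holding a 2-fold serial dilution (1000-0.5 µg/mL) of test agent in ISB. Incubated 20 h at 37 °C. MIC is the lowest concentration with no visible growth. 4-8 separate tests, varying by no more than one dilution.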

Klebsiella pneumoniae [4] = test: Relative sensitizing activity against Klebsiella pneumoniae was determined as a percent of pPMBN (50 ug/mL) as a control; how it was run: as §1
Klebsiella pneumoniae [5] = test: Minimal inhibitory concentration of compound required against Klebsiella pneumoniae was evaluated; Inactive; how it was run: as §2
Pseudomonas aeruginosa = test: Minimal inhibitory concentration of compound required against Pseudomonas aeruginosa was evaluated
How it was run: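 P. aeruginosa clinical isolate kept on nutrient agar at 4 °C. Overnight culture in isotonic sensitest broth adjusted to 1 × 10^5 CFU/mL and added to serial 2-fold dilutions (1000-0.5 µg/mL) of test agent in the same broth. MIC is the lowest concentration with no visible growth after 20 h at 37 °C. 4-8 separate tests, varying by no more than one dilution.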

Escherichia coli [6] = test: Antimicrobial activity against Escherichia coli (Escherichia coli); how it was run: as §2
Klebsiella pneumoniae [7] = test: Antimicrobial activity against Klebsiella pneumoniae (Klebsiella pneumoniae); how it was run: as §2

Compound: CC(C)C[C@@H]1NC(=O)[C@@H](Cc2ccccc2)NC(=O)[C@H](CCN)NC(=O)[C@H](CCN)NC(=O)[C@@H](NC(=O)[C@@H](N)[C@@H](C)O)CCNC(=O)[C@H]([C@@H](C)O)NC(=O)[C@H](CCN)NC(=O)[C@H](CCN)NC1=O
IC50 (Escherichia coli [1]; Escherichia coli): 8 µM

Compound: CC(C)C[C@@H]1NC(=O)[C@@H](Cc2ccccc2)NC(=O)[C@H](CCN=C(N)N)NC(=O)[C@@H](NC(=O)[C@H](CCN=C(N)N)NC(=O)[C@@H](N)[C@@H](C)O)CCNC(=O)[C@H]([C@@H](C)O)NC(=O)[C@H](CCN=C(N)N)NC(=O)[C@H](CCN=C(N)N)NC1=O
IC50 (Escherichia coli [1]; Escherichia coli): 3.8 µM

Compound: CC(C)C[C@@H]1NC(=O)[C@@H](Cc2ccccc2)NC(=O)[C@H](CCN)NC(=O)[C@@H](NC(=O)[C@H](CCN)NC(=O)[C@@H](N)[C@@H](C)O)CCNC(=O)[C@H]([C@@H](C)O)NC(=O)[C@H](CCN)NC(=O)[C@H](CCN)NC1=O (stereo in doubt; form 2)
IC50 (Escherichia coli [1]): 3 µM

Compound: CC(C)C[C@@H]1NC(=O)[C@@H](Cc2ccccc2)NC(=O)[C@H](CCN)NC(=O)[C@@H](NC(=O)[C@H](CCN)NC(=O)[C@@H](N)[C@@H](C)O)CCNC(=O)[C@H]([C@@H](C)O)NC(=O)[C@H](CCN)NC(=O)[C@H](CCN)NC1=O (stereo in doubt; form 1) [listing 1 of 2 here]
IC50 (Escherichia coli [1]; Escherichia coli): 2.5 µM

Compound: CC(C)C[C@@H]1NC(=O)[C@@H](Cc2ccccc2)NC(=O)[C@H](CCN)NC(=O)[C@@H](NC(=O)[C@H](CCN)NC(=O)[C@@H](N)[C@@H](C)O)CCNC(=O)[C@H]([C@@H](C)O)NC(=O)[C@H](CCN)NC(=O)[C@H](CCN)NC1=O (stereo in doubt; form 1) [listing 2 of 2 here]
Activity (Escherichia coli [2]): 100% | MIC (Escherichia coli [3]): ≥ 1000 µg/mL | Activity (Klebsiella pneumoniae [4]): 100% | MIC (Klebsiella pneumoniae [5]): ≥ 1000 µg/mL | MIC (Pseudomonas aeruginosa): 8 µg/mL (≈ 8.31 µM)

Compound: CC(C)C[C@@H]1NC(=O)[C@@H](Cc2ccccc2)NC(=O)[C@H](CCCCN)NC(=O)[C@@H](NC(=O)[C@H](CCCCN)NC(=O)[C@@H](N)[C@@H](C)O)CCCCNC(=O)[C@H]([C@@H](C)O)NC(=O)[C@H](CCCCN)NC(=O)[C@H](CCCCN)NC1=O
IC50 (Escherichia coli [1]; Escherichia coli): 35 µM

Compound: CC(C)C[C@@H]1NC(=O)[C@@H](Cc2ccccc2)NC(=O)[C@H](CN)NC(=O)[C@@H](NC(=O)[C@H](CN)NC(=O)[C@@H](N)[C@@H](C)O)CNC(=O)[C@H]([C@@H](C)O)NC(=O)[C@H](CN)NC(=O)[C@H](CN)NC1=O
IC50 (Escherichia coli [1]; Escherichia coli): 30 µM

Compound: CC(C)C[C@@H]1NC(=O)[C@@H](Cc2ccccc2)NC(=O)[C@H](CCCN)NC(=O)[C@@H](NC(=O)[C@H](CCCN)NC(=O)[C@@H](N)[C@@H](C)O)CCCNC(=O)[C@H]([C@@H](C)O)NC(=O)[C@H](CCCN)NC(=O)[C@H](CCCN)NC1=O
IC50 (Escherichia coli [1]; Escherichia coli): 25 µM

Compound: CC(C)C[C@@H]1NC(=O)[C@@H](Cc2ccccc2)NC(=O)[C@H](CCCCN)NC(=O)[C@@H](NC(=O)[C@H](CCCCN)NC(=O)[C@@H](N)[C@@H](C)O)CCNC(=O)[C@H]([C@@H](C)O)NC(=O)[C@H](CCCCN)NC(=O)[C@H](CCCCN)NC1=O [listing 2 of 2 here]
Activity (Escherichia coli [2]): 5% | Activity (Klebsiella pneumoniae [4]): 3%

Continued, in another order:

IC50 (Escherichia coli [1]; Escherichia coli): 30 µM
Compound: CC(C)C[C@@H]1NC(=O)[C@@H](Cc2ccccc2)NC(=O)[C@H](CCCCN)NC(=O)[C@@H](NC(=O)[C@H](CCCCN)NC(=O)[C@@H](N)[C@@H](C)O)CCNC(=O)[C@H]([C@@H](C)O)NC(=O)[C@H](CCCCN)NC(=O)[C@H](CCCCN)NC1=O [listing 1 of 2 here]

IC50 (Escherichia coli [1]): 0.5 µM
Compound: POLYMYXIN B

MIC (Escherichia coli [6]): 125 µg/mL (≈ 204 µM) | MIC (Klebsiella pneumoniae [7]): 250 µg/mL (≈ 408 µM)
Compound: CO[C@@H]1[C@@H](OC(N)=O)[C@@H](O)[C@H](Oc2ccc3c(O)c(NC(=O)c4ccc(O)c(CC=C(C)C)c4)c(=O)oc3c2C)OC1(C)C [NOVOBIOCIN]
MIC (Escherichia coli [2]): 125 µg/mL | MIC (Klebsiella pneumoniae [4]): 62 µg/mL

IC50 (Escherichia coli [1]; Escherichia coli): 8 µM
Compound: CC(C)C[C@@H]1NC(=O)[C@H](Cc2ccccc2)NC(=O)[C@H](CCN)NC(=O)[C@@H](NC(=O)[C@H](CCN)NC(=O)[C@@H](N)[C@@H](C)O)CCNC(=O)[C@H]([C@@H](C)O)NC(=O)[C@H](CCN)NC(=O)[C@H](CCN)NC1=O

IC50 (Escherichia coli [1]; Escherichia coli): 14 µM
Compound: CC(C)C[C@@H]1NC(=O)[C@@H](Cc2ccccc2)NC(=O)[C@H](CCCCN)NC(=O)[C@@H](NC(=O)[C@H](CCCCN)NC(=O)[C@@H](N)[C@@H](C)O)CCNC(=O)[C@H]([C@@H](C)O)NC(=O)[C@H](CCN)NC(=O)[C@H](CCN)NC1=O

IC50 (Escherichia coli [1]; Escherichia coli): 15 µM
Compound: CC(C)C[C@@H]1NC(=O)[C@@H](Cc2ccccc2)NC(=O)[C@@H](NC(=O)[C@H](CCN)NC(=O)[C@H](CCN)NC(=O)[C@@H](N)[C@@H](C)O)CCNC(=O)[C@H]([C@@H](C)O)NC(=O)[C@H](CCN)NC(=O)[C@H](CCN)NC1=O

IC50 (Escherichia coli [1]; Escherichia coli): 12 µM
Compound: CC(C)C[C@@H]1NC(=O)[C@@H](Cc2ccccc2)NC(=O)[C@H](CCN)NC(=O)[C@@H](NC(=O)[C@H](CCN)NC(=O)[C@@H](N)[C@@H](C)O)CCNC(=O)[C@H]([C@@H](C)O)NC(=O)[C@H](CCCCN)NC(=O)[C@H](CCCCN)NC1=O

IC50 (Escherichia coli [1]; Escherichia coli): 8 µM
Compound: CC(C)C[C@@H]1NC(=O)[C@@H](Cc2ccccc2)NC(=O)[C@H](CCN)NC(=O)[C@@H](NC(=O)[C@H](CCN)NC(=O)[C@@H](N)[C@@H](C)O)CCCCNC(=O)[C@H]([C@@H](C)O)NC(=O)[C@H](CCN)NC(=O)[C@H](CCN)NC1=O

Reference: ChEMBL document CHEMBL1133010, “Structure-function studies of polymyxin B nonapeptide: implications to sensitization of gram-negative bacteria” (J Med Chem, 2000)
